Screening data deposited in PubChem by several laboratories.
Sampled rows, rich in hits. Any-hit rate of the full collection: about 0.85%.
CRFBP-R2 agonist – agonists of CRF-BP/CRF-R2 complex, primary screen, cell-based, HEK293, calcium dye fluorescence, uHTS; AID 588473, 2011; activation, % at 13.2 µM; CRF-binding protein / CRF receptor 2 complex (human); calcium dye fluorescence (FLIPR); percent of saturating CRF peptide response; hit rate 0.46% among 350,000;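 active means activation of at least 50%, plus an integration ratio under a set limit after plate pattern correction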;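 further: plate controls were neutral control wells without compound for no effect and CRF at EC100 for full effect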
V1R ag counter – agonists of human V1a receptor, primary screen, counter-screen for OXTR agonist project, fluorescence, CHO-V1R cells; Vasopressin V1a receptor (Homo sapiens), P37288; Fluo-8 calcium fluorescence, agonist mode; 0% DMSO, 100% 3 nM vasopressin; activation, % at 3 µM; hit rate 0.25% among 320,000;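 active means activation above the mean activation of all tested compounds plus 3 SD, per screening run, cut at about 20% in these data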;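 further: signal is peak over basal fluorescence ratio across a 100 second FLIPR read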
Target sequence (P37288 whole entry, looked up): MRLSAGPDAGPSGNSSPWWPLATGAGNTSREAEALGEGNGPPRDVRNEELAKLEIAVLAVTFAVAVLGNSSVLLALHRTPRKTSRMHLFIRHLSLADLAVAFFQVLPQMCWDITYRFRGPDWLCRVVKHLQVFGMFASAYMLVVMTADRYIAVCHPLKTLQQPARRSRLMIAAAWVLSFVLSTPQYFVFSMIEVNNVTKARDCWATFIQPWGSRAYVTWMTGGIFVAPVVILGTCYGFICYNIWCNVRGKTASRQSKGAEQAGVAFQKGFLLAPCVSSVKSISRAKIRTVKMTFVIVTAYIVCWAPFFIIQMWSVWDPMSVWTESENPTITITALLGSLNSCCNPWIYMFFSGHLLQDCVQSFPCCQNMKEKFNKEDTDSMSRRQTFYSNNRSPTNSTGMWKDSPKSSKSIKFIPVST
OXTR ag – human OXTR agonists, primary screen, fluorescence, CHO-OTR cells, Fluo-8 calcium; AID 2435, 2010; Oxytocin receptor (Homo sapiens), P30559; hit rate 0.32% among 320,000; activation, % at 3 µM; Fluo-8 calcium fluorescence; normalized: DMSO 0%, oxytocin 100%;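 active means activation above the mean of all tested compounds plus 3 SD, cutoff set per screening run, cut at about 20% in these data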;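 further: peak over basal fluorescence ratio from a 100 s FLIPR kinetic read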
OXTR potentiator – human OXTR potentiators, primary screen, fluorescence, CHO-OTR cells, Fluo-8 calcium; hit rate 0.061% among 320,000; Oxytocin receptor (Homo sapiens), P30559; activation, % at 3 µM; Fluo-8 calcium fluorescence, potentiator mode; 0% = oxytocin EC15, 100% = EC100;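 active means activation above that plate's cutoff, the mean activation of tested compounds plus 3 SD, cut at about 6.6% in these data, passing the limit was not always enough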;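 further: 100% uses oxytocin at 75 nM as the full agonist control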
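Assay system: CHO cell line stably expressing human OTR. Reagent: EC15 oxytocin agonist. Dosing: single dose, 3.0 µM nominal final compound concentration. Timing: compound 6 min at room temperature before oxytocin, 100 s read. Signal: kinetic Fluo-8 calcium fluorescence. Controls: oxytocin EC15 low and EC100 high.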
zfTRPN1 agonist – zebrafish TRPN1 channel agonists, primary screen, cell-based, HEK293, calcium fluorescence. HEK293 zebrafish TRPN1-YFP, Fluo-8 calcium fluorescence; 100% = response to 87 µM carbachol. activation, % at 3 µM. hit rate 0.18% among 220,000;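 active means activation above its plate's cutoff, the mean activation of test wells on that plate plus 3 SD, cut at about 19% in these data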;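 further: 0% = DMSO alone and 100% = 87 µM carbachol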
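Control set: carbachol 87 µM as high control, DMSO as low control; system: HEK293 stable line with zebrafish TRPN1-YFP; read-out: % activation versus carbachol response; detection: intracellular calcium fluorescence with Fluo-8; doses: single test compound dose, 3 µM nominal, 0.3% DMSO; schedule: dye 1 h 37 °C plus 30 min RT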
TRPML3 agonist – human TRPML3 channel agonists, primary screen, cell-based, HEK293 TRPML3-YFP, Fluo-8 calcium fluorescence, 3 µM; Mucolipin-3 (Homo sapiens), Q8TDD5; activation, % at 3 µM; 100% = the carbachol control signal; AID 1448, 2008; hit rate 0.29% among 220,000;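 active means activation above its plate's cutoff, the mean activation of the plate's test wells plus 3 SD, cut at about 12% in these data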;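 further: 0% = DMSO only wells and 100% = carbachol wells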
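Test system – HEK293 line with stable expression of human TRPML3-YFP channel · Control set – carbachol 87 µM final as high control (100%), DMSO as low control (0%) · Signal – Fluo-8 calcium dye fluorescence, ex 470-495, em 515-575 nm · Incubation – 1-h 37 °C dye load, 5-s basal, 120-s post-compound reads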
TRPN1 ag 2 – zebrafish TRPN1 channel agonists, counter-screen for TRPML3 agonist project, cell-based, HEK293 TRPN1-YFP, Fluo-8 calcium | shares compounds with TRPML3 agonist | Fluo-8 calcium fluorescence; scaled: carbachol wells 100%, DMSO wells 0% | activation, % at 3 µM | hit rate 10% among 310 | AID 1525, 2009;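 active means mean activation over replicates above a set limit taken from the earlier TRPN1 channel primary screen, cut at about 19% in these data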;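 further: 100% = carbachol and 0% = 0.3% DMSO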
TRPML3 ag conf – human TRPML3 channel agonists, confirmation, cell-based, HEK293 TRPML3-YFP, Fluo-8 calcium, triplicate | AID 1526, 2009 | activation, % at 3 µM | Fluo-8 calcium fluorescence; 100% set by carbachol, 0% by DMSO | hit rate 80% among 310 | shares compounds with TRPML3 agonist;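 active means activation above a set limit derived from the earlier primary screen, cut at about 12% in these data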
* = called active by the depositor; / = no result shown.

SMILES	CRFBP-R2 agonist	V1R ag counter	OXTR ag	OXTR potentiator	zfTRPN1 agonist	TRPML3 agonist	TRPN1 ag 2	TRPML3 ag conf
COc1cc(OC)c2c(-c3ccccc3)cc(=O)oc2c1C(CCN1CCCC(C)C1)c1ccc(N(C)C)cc1 (configuration not stated)	4	1	4	0	/	/	/	/
CCCCCCCCCCOC(=O)C[N+](C)(C)C/C=C(/C)Cl	0	3	0	-2	-2	-1	/	/
O=C1CN(S(=O)(=O)c2ccc(F)cc2)CC(=O)N1CCc1ccccc1	/	/	/	/	0	12*	1	23*
Cc1ccc(S(=O)(=O)N(C)c2cc(S(=O)(=O)N3CCC(C)CC3)c(C)cc2C)cc1	5	-1	1	-14	-1	40*	-1	73*
NC(=O)c1c(NC(=O)Cc2ccccc2)sc2c1CCN(Cc1ccccc1)C2	12	8	10	-9	/	/	/	/
Cc1ccc(S(=O)(=O)c2c(C)nn(C(C)(C)C)c2OC(=O)C2CCCC2)cc1	4	1	1	-12	2	32*	2	24*
CC(=O)Nc1ccc(-c2cn3c(n2)SCC3)cc1	3	1	1	-8	/	/	/	/
COc1ccc(Cl)cc1C(=O)Nc1ccccc1N1CCCCC1	2	0	-1	-5	/	/	/	/
CC(c1ccccc1)C1CC(=O)N(C2CCCCC2)C1=O (configuration not stated)	1	-2	-2	-6	-1	27*	0	25*
COc1ccc(N2CCOCC2)c(NC(=O)c2cccnc2)c1	1	-1	0	-11	/	/	/	/
O=C(NNC(=S)NC(=O)c1ccccc1[N+](=O)[O-])c1ccc(Cl)cc1Cl	-2	0	0	3	0	0	/	/
C#CCOCCOCCOCCNc1nc(N2CCN(C(=O)CCCCCCCCCCNC(=O)[C@H]([C@@H](C)CC)n3cc(CCCCCN)nn3)CC2)nc(N2CCN(C(=O)CCCCCCCCCCNC(=O)[C@H]([C@@H](C)CC)n3cc(CCCCN=C(N)N)nn3)CC2)n1	/	0	0	-6	/	/	/	/
CCOc1c(OC(C)=O)ccc(/C=C/c2ccc3cccc(OC(C)=O)c3n2)c1[N+](=O)[O-]	-1	0	0	-9	0	0	/	/
CC(O)CNc1ncnc2cc(-c3ccc(F)cc3)sc12 (configuration not stated)	1	-1	-2	-4	/	/	/	/
CCC(C(=O)Nc1cc(C)nn1-c1nc(C)cc(C)n1)c1ccccc1 (configuration not stated)	38	1	-1	-11	2	23*	2	23*
COc1ccccc1NS(=O)(=O)c1cc(C(=O)NCCC(C)C)ccc1F	85*	1	0	-6	9	17*	22*	35*
Cc1ccc(S(=O)(=O)N(C)CC(=O)O/N=C(\N)c2cccc([N+](=O)[O-])c2)cc1	1	5	3	-21	-1	62*	0	48*
CC1CCC2(CC1)NC(=O)N(NC(=O)c1cccc(N(C)C)c1)C2=O (configuration not stated)	-1	0	-1	-3	/	/	/	/
S=C(NC1CCCCC1)N1CCOCCOCCN(C(=S)NC2CCCCC2)CCOCC1	0	0	-4	-11	1	18*	-1	33*
COc1ccccc1N(C)S(=O)(=O)c1ccc(Cl)c(C(=O)OCc2c(C)noc2C)c1	20	5	0	-7	1	41*	0	39*
CC(=O)NNC(=S)NC(=O)C(c1ccccc1)c1ccccc1	19	1	2	-5	-3	0	/	/
O=C(Cn1cnc2c(nnn2Cc2ccccc2)c1=O)Nc1ccc2c(c1)OCCO2	1	1	1	-5	/	/	/	/
CCC(Oc1cc(Cl)ccc1Cl)C(=O)NN1C(=O)C2C3CCC(C3=C(C)C)C2C1=O (configuration not stated)	2	-1	-1	-9	0	34*	2	73*
O=C(Nc1ccc(N2CCN(c3ccc(C(F)(F)F)cn3)CC2)nc1)c1cccs1	-1	1	2	5	0	1	/	/
Cc1cc(S(=O)(=O)N2CCCCCC2)c(Cl)cc1Cl	0	-2	-3	-17	0	26*	-2	27*
SMILES	CRFBP-R2 agonist	V1R ag counter	OXTR ag	OXTR potentiator	zfTRPN1 agonist	TRPML3 agonist	TRPN1 ag 2	TRPML3 ag conf
COc1cc(S(=O)(=O)N(C)C2CCCCC2)c(C)cc1C	1	/	/	/	-3	54*	-3	63*
Cc1ccc(Cl)cc1N(C)C(=O)Cn1ncc2c([nH]c3ccccc32)c1=O	5	3	3	-9	/	/	/	/
Cc1ccc(S(=O)(=O)n2nccc2-c2c(-c3ccccc3)noc2C)cc1	5	2	-2	-13	1	120*	-1	94*
CCNC(=S)NNC(=O)c1ccc(OC)cc1	1	0	0	-5	1	0	/	/
Clc1cc2nc[nH]c2cc1Cl	1	4	3	-7	1	0	/	/
CC(C)N1CCc2c(sc(NC(=O)c3nc4ccccc4s3)c2C(N)=O)C1	-1	0	0	-1	1	0	/	/
CCCN(CCC)S(=O)(=O)c1ccc(C(=O)N2CCCc3ccccc32)cc1	0	0	-1	-7	6	133*	6	104*
O=S(=O)(Oc1ccccc1N1CCCCC1)c1ccccc1	0	0	-3	-8	-1	13*	-1	14*
O=C(Nc1nc(-c2ccc3ccccc3c2)cs1)C1CCN(S(=O)(=O)c2cccs2)CC1	0	0	-1	-5	0	19*	3	52*
COC(=O)c1cnc(N2CCCN(S(=O)(=O)c3ccccc3)CC2)nc1C(F)(F)F	0	0	-3	-13	0	13*	1	13*
